Data as given in ChEMBL document CHEMBL1141844, “Geranins A and B, new antiprotozoal A-type proanthocyanidins from Geranium niveum” (J Nat Prod, 1999).
In brackets after ≈: the same amount, converted by molar mass. Activity calls are given as the source filed them. No cut-off for these calls is given here.

How the values were obtained:
A549 = assay: Cytotoxicity against human A549 cells after 7 days by MTT method; type: functional, cell-based
Procedure, shortened: (§1)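 Run at the Purdue Cell Culture Laboratory as a seven-day MTT assay on human solid tumour lines, with adriamycin as the positive control.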

MCF7 = assay: Cytotoxicity against human MCF7 cells after 7 days by MTT method; type: functional, cell-based; procedure, shortened: as §1
Giardia intestinalis = assay: Antiprotozoal activity against axenically grown trophozoites of Giardia lamblia IMSS:0989:1 after 48 hrs by MTT method; type: functional, organism-based; settings: Giardia duodenalis
Procedure, shortened: (§2)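 Log-phase trophozoites from axenic culture: E. histolytica in TYI-S-33 with 10% bovine serum (inoculum 6 × 10³/mL), G. lamblia in modified TYI-S-33 with 10% calf serum (inoculum 5 × 10⁴/mL). Test material in DMSO/medium at 2.5–200 µg/mL, 48 h, 37 °C. Counted by haemocytometer, then MTT (0.075% final) plus PMS, 45 min, A570. Inhibition converted to probits and regressed on log concentration to give IC50. Duplicates, repeated at least three times.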

HT-29 = assay: Cytotoxicity against human HT-29 cells after 7 days by MTT method; type: functional, cell-based; procedure, shortened: as §1
Entamoeba histolytica = assay: Antiprotozoal activity against axenically grown trophozoites of Entamoeba histolytica HM1-IMSS after 48 hrs by MTT method; type: functional, organism-based; procedure, shortened: as §2

Compound	Activity (A549)	Activity (MCF7)	IC50 (Giardia intestinalis) [µg/mL]	Activity (HT-29)	IC50 (Entamoeba histolytica) [µg/mL]
COC(=O)c1cc(O)c(O)c(O)c1 [GALLIC ACID METHYL ESTER]	inactive	inactive	49.2 (≈ 267 µM)	inactive	144 (≈ 780 µM)
Oc1ccc([C@H]2Oc3c(c(O)cc4c3[C@H]3c5c(O)cc(O)cc5O[C@@](c5ccc(O)cc5)(O4)[C@@H]3O)C[C@@H]2O)cc1 [GERANIN A]	inactive	inactive	2.4 (≈ 4.41 µM)	inactive	185 (≈ 339 µM)
O=c1c(O[C@@H]2O[C@H](CO)[C@H](O)[C@H](O)[C@H]2O)c(-c2ccc(O)c(O)c2)oc2cc(O)cc(O)c12 [HYPEROSIDE]	inactive	inactive	85.1 (≈ 183 µM)	inactive	109 (≈ 235 µM)
Cc1ncc([N+](=O)[O-])n1CCO [METRONIDAZOLE]	inactive	inactive		inactive	0.04 (≈ 0.234 µM)
CC1(C)CC[C@]2(C(=O)O)CC[C@]3(C)C(=CC[C@@H]4[C@@]5(C)CC[C@H](C(=O)/C=C/c6ccc(O)c(O)c6)C(C)(C)[C@@H]5CC[C@]43C)[C@@H]2C1	inactive	inactive	31.2 (≈ 51.8 µM)	inactive	22.6 (≈ 37.5 µM)
Oc1ccc([C@H]2Oc3c(c(O)cc4c3[C@H]3c5c(O)cc(O)cc5O[C@@](c5ccc(O)c(O)c5)(O4)[C@@H]3O)C[C@@H]2O)cc1 [GERANIN B]	inactive	inactive	6 (≈ 10.7 µM)	inactive	13.6 (≈ 24.3 µM)
